Laboratory results as given in article PMC7067668 (Journal of biological inorganic chemistry : JBIC : a …, 2019).
Starred links: 1 amine or outer side, 2 acyl side, 3 side chain; linkers in the order of their positions; H or OH if unused. Non-standard residues stand in square brackets, D forms with d. Residues, ends and D or L forms follow the SMILES beside them. *: point of attachment. NOTA(2S-Bn(4-NHCS)) = O=C(O)CN1CCN(CC(=O)O)C[C@H](Cc2ccc(NC(=S)*)cc2)N(CC(=O)O)CC1; NH(CH2CH2O)4CH2CO = O=C(COCCOCCOCCOCCN[*:1])[*:2]; Acryloyl(3-(3-pyridyl),E) = O=C(/C=C/c1cccnc1)*; X1 = O=C(Cc1ccc(N[*:1])cc1)[*:2]; Aad = N[C@@H](CCCC(=O)O)C(=O)O; NH(2-Me-phenyl) = Cc1ccccc1N*; Ac6c = NC1(C(=O)O)CCCCC1; CO = O=C([*:1])[*:2]

How the values were obtained:
B16F10 cells = assay: Cell uptake and internalization; type: cell-based, mouse; conditions: co-incubation with 10 μg unlabeled LLP2A-PEG4 per well, n = 3
Outline: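 Radiotracer uptake in B16F10 cells, grown in DMEM with 10% FBS at 37°C, 5% CO2, seeded at 200,000 cells/well 24 h before. Cells were rinsed with HBSS, then given DMEM with 0.1% BSA and 1 mM Mn²⁺ plus ~74 kBq/well Al¹⁸F- or ⁶⁸Ga-labeled test compound, with or without 10 μg/well unlabeled peptide. Sampling was at 0.5, 1, 2 h (⁶⁸Ga) or up to 4 h (¹⁸F). Cells were PBS-washed and gamma-counted.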

B16F10 xenografts = assay: Micro-PET imaging, B16F10 xenografts; type: in vivo, mouse; conditions: co-injection of 100 μg unlabeled LLP2A-PEG4; 4 mice per group
Outline: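 Female C57BL/6 mice bore subcutaneous right-shoulder B16F10 grafts (one million cells). They received intravenous Al¹⁸F- or ⁶⁸Ga-labeled test compound, 5.5–7.4 MBq (100–200 pmol), co-injected with 100 μg unlabeled peptide. Static small-animal PET was acquired under 2% isoflurane at 0.5, 1, 2 h p.i. (plus 4 h for ¹⁸F).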

[1] = tested on: mice bearing B16F10 xenografts; assay: Ex vivo biodistribution; type: in vivo, mouse; conditions: n = 5; for liver uptake: i.v. 5.5–7.4 MBq (100–200 pmol)
Outline: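 Female C57BL/6 mice (four weeks old) carried subcutaneous right-shoulder B16F10 grafts (one million cells in PBS). Radiolabeled test compound was injected intravenously at 5.5–7.4 MBq (100–200 pmol), with or without 100 μg unlabeled peptide. Mice were sacrificed at 0.5, 1, 2 h p.i. (4 h for the ¹⁸F tracer). Organs and tumor were weighed and gamma-counted, expressed as %ID/g, n = 5.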

A375 xenografts = assay: Micro-PET imaging, VLA-4-negative A375 xenografts; type: in vivo, mouse; conditions: BALB/c nude mice, 0.5 h, 1 h, 2 h p.i., 5.5–7.4 MBq
Outline: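 Female BALB/c nude mice carried subcutaneous right-shoulder A375 (VLA-4-negative) grafts of one million cells in PBS. ⁶⁸Ga-labeled test compound was injected intravenously at 5.5–7.4 MBq (100–200 pmol). Static small-animal PET was acquired under 2% isoflurane anesthesia at 0.5, 1 and 2 h p.i.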

| Structure (SMILES) | reduction of cell uptake by blocking dose (B16F10 cells) | activity accumulation in B16F10 xenografts with blocking agent (PET) (B16F10 xenografts) | bone uptake ([1]; 0.5 h p.i., B16F10 tumor mice) | tumor uptake ([1]; 0.5 h p.i.) | liver uptake ([1]; 1 h p.i., B16F10 tumor mice) | tumor-to-blood ratio ([1]; 1 h p.i.) | colon uptake ([1]; 2 h p.i., B16F10 tumor mice) | kidney uptake ([1]; 2 h p.i., B16F10 tumor mice) | liver uptake ([1]; 2 h p.i., B16F10 tumor mice) | tumor-to-blood ratio ([1]; 2 h p.i.) | accumulation in VLA-4-negative A375 xenografts (PET) (A375 xenografts) |
| --- | --- | --- | --- | --- | --- | --- | --- | --- | --- | --- | --- |
| Cc1ccccc1NC(=O)Nc1ccc(CC(=O)N[C@@H](CCCCNC(=O)/C=C/c2cccnc2)C(=O)N[C@@H](CCCC(=O)O)C(=O)NC2(C(=O)NCCOCCOCCOCCOCC(=O)N[C@@H](CCCCNC(=S)Nc3ccc(C[C@H]4CN(CC(=O)O)CCN(CC(=O)O)CCN4CC(=O)O)cc3)C(N)=O)CCCCC2)cc1 [Al^18F-NOTA-PEG4-LLP2A] ({NH(2-Me-phenyl)-CO}-[X1]K(Acryloyl(3-(3-pyridyl),E))[Aad][Ac6c][NH(CH2CH2O)4CH2CO]K(NOTA(2S-Bn(4-NHCS)))-NH2) | 61.7% | significantly reduced | – | – | – | – | – | – | – | – | – |
| Cc1ccccc1NC(=O)Nc1ccc(CC(=O)N[C@@H](CCCCNC(=O)/C=C/c2cccnc2)C(=O)N[C@@H](CCCC(=O)O)C(=O)NC2(C(=O)NCCOCCOCCOCCOCC(=O)N[C@@H](CCCCNC(=S)Nc3ccc(C[C@H]4CN(CC(=O)O)CCN(CC(=O)O)CCN4CC(=O)O)cc3)C(N)=O)CCCCC2)cc1 [^68Ga-NOTA-PEG4-LLP2A, metal not drawn] ({NH(2-Me-phenyl)-CO}-[X1]K(Acryloyl(3-(3-pyridyl),E))[Aad][Ac6c][NH(CH2CH2O)4CH2CO]K(NOTA(2S-Bn(4-NHCS)))-NH2) | 79.2% | significantly reduced | 5.75 ± 2.04 %ID/g | 6.77 ± 1.77 %ID/g | 15.3 ± 1.7 %ID/g | 3.3 ± 0.5 | 2.1 ± 0.2 %ID/g | 4.5 ± 0.3 %ID/g | 8.0 ± 0.8 %ID/g | 7.3 ± 0.6 | did not show specific accumulation |
